# ChEMBL document CHEMBL1123801, “Synthesis and antifungal activity of new 1-vinylimidazoles” (1987)
# Assays:
# Trichophyton benhamiae [1] = test: Minimum inhibitory concentration against Trichophyton mentagrophyte IFO 5810; assay type: functional
# How it was run: (§1)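 Agar dilution on Sabouraud's glucose agar. Inocula 1×10^6 cells/mL for the yeast strains (C. albicans IFO 1060, 1388) and 1×10^6 conidia/mL for the dermatophytes (T. mentagrophytes IFO 5809, 5810; T. rubrum IFO 5467, 5807). MIC in μg/mL, lowest value of duplicated experiments.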
# Trichophyton rubrum [2] = test: Minimum inhibitory concentration against Trichophyton rubrum IFO 5467; assay type: functional; how it was run: as §1
# Trichophyton rubrum [3] = test: Minimum inhibitory concentration against Trichophyton rubrum IFO 5807; assay type: functional; how it was run: as §1
# Candida albicans [4] = test: Minimum inhibitory concentration against Candida albicans IFO 1060; assay type: functional; how it was run: as §1
# Trichophyton benhamiae [5] = test: Minimum inhibitory concentration against Trichophyton mentagrophyte IFO 5809; assay type: functional; how it was run: as §1
# Candida albicans [6] = test: Minimum inhibitory concentration against Candida albicans IFO 1388; assay type: functional; how it was run: as §1
# Aspergillus fumigatus [7] = test: Minimum inhibitory concentration (MIC) against Aspergillus fumigatus; assay type: functional
# How it was run: (§2)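 Broth microdilution in Sabouraud's glucose broth. Final inocula 1×10^5 cells/mL for the yeast (C. albicans) and 1×10^5 conidia/mL for the mold (A. fumigatus) and the dermatophyte (T. asteroides). MIC read as the fungistatic end point. Lowest value of duplicated experiments.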
# Trichophyton benhamiae [8] = test: Minimum inhibitory concentration against Trichophyton mentagrophytes IFO 5809; assay type: functional, Arthroderma benhamiae; how it was run: as §1
# Trichophyton benhamiae [9] = test: Minimum inhibitory concentration against Trichophyton mentagrophytes IFO 5810; assay type: functional, Arthroderma benhamiae; how it was run: as §1
# Candida albicans [10] = test: Minimum inhibitory concentration (MIC) against Candida albicans; assay type: functional; how it was run: as §2
# Trichophyton benhamiae [11] = test: (§3) Minimum inhibitory concentration against Trichophyton asteroides; assay type: functional; how it was run: as §2
# [12] = (§4) Minimum inhibitory concentration against Aspergillus fumigatus; assay type: functional, trichophyton asteroides; conditions: Trichophyton benhamiae; how it was run: as §2
# [13] = as §3; assay type: functional; conditions: Trichophyton benhamiae; how it was run: as §2
# Candida albicans [14] = test: Inhibition of pseudomycelium formation of Candida albicans.; assay type: functional; conditions: read-out: MEC
# How it was run: (§5)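 C. albicans KE-2 (clinical isolate), final inoculum 1×10^6 yeast cells/mL in EMEM with 20% calf serum. Compounds serially diluted by the microtiter dilution system used for MICs. After incubation, wells Giemsa-stained (5% in phosphate buffer) and examined microscopically. MEC (μg/mL) = lowest concentration preventing typical pseudomycelium formation. Lowest value of duplicated experiments.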
# Trichophyton rubrum [15] = test: Minimum inhibitory concentration against Trichophyton rubrum IFO 5467
# Candida albicans [16] = test: Inhibitory effect on pseudomycelium formation of candida albicans.; assay type: functional; conditions: read-out: MEC; how it was run: as §5
# Aspergillus fumigatus [17] = test: as §4; assay type: functional; how it was run: as §2
Compound,MIC (Aspergillus fumigatus [7]),MIC (Candida albicans [10]),MIC (Trichophyton benhamiae [11]),minimal effective concentration (Candida albicans [14]),other results
Clc1ccccc1C(c1ccccc1)(c1ccccc1)n1ccnc1 [CLOTRIMAZOLE],,,,,MIC (Trichophyton benhamiae [1]): 0.4 µg/mL; MIC (Trichophyton rubrum [2]): 0.8 µg/mL; MIC (Trichophyton rubrum [3]): 0.8 µg/mL; MIC (Candida albicans [4]): 6.3 µg/mL; MIC (Trichophyton benhamiae [5]): 0.8 µg/mL; MIC (Candida albicans [6]): 12.5 µg/mL
C=C(c1cc(Cl)ccc1OCc1ccc(Cl)cc1)n1ccnc1,3.1 µg/mL,12.5 µg/mL,0.1 µg/mL,,MIC (Trichophyton benhamiae [8]): 1.6 µg/mL; MIC (Trichophyton benhamiae [9]): 1.6 µg/mL; MIC (Trichophyton rubrum [2]): 0.8 µg/mL; MIC (Trichophyton rubrum [3]): 0.8 µg/mL; MIC (Candida albicans [4]): 12.5 µg/mL; MIC (Candida albicans [6]): 12.5 µg/mL
CC(c1cccc(OCc2ccc(Cl)cc2)c1)(n1ccnc1)n1ccnc1,> 100 µg/mL,> 100 µg/mL,,,MIC [12]: > 100 µg/mL
c1ccc(C(n2ccnc2)n2ccnc2)cc1,> 100 µg/mL,> 100 µg/mL,,,MIC [13]: > 100 µg/mL
CCCCOc1ccccc1C(=C(C)C)n1ccnc1,1.6 µg/mL,50 µg/mL,0.1 µg/mL,0.31 µg/mL,
CCCOc1ccc(Cl)cc1C(=C(C)C)n1ccnc1,6.3 µg/mL,25 µg/mL,0.2 µg/mL,0.31 µg/mL,
C=C(c1cccc(OCc2ccc(Cl)cc2)c1)n1ccnc1,12.5 µg/mL,50 µg/mL,1.6 µg/mL,5 µg/mL,
C=C(c1cc(Cl)ccc1OCc1ccccc1)n1ccnc1,3.1 µg/mL,6.2 µg/mL,0.1 µg/mL,,MIC (Trichophyton benhamiae [8]): 1.6 µg/mL; MIC (Trichophyton benhamiae [9]): 1.6 µg/mL; MIC (Trichophyton rubrum [3]): 0.8 µg/mL; MIC (Candida albicans [4]): 12.5 µg/mL; MIC (Trichophyton rubrum [15]): 1.6 µg/mL; MIC (Candida albicans [6]): 12.5 µg/mL
C=C(c1ccccc1OCC(C)C)n1ccnc1,1.6 µg/mL,100 µg/mL,0.1 µg/mL,0.63 µg/mL,
CN(C)C/C=C(\c1ccccc1OCc1ccc(Cl)cc1)n1ccnc1,> 100 µg/mL,> 100 µg/mL,1.6 µg/mL,1.25 µg/mL,
CC(C)COc1ccc(Cl)cc1/C(=C\CN(C)C)n1cncn1,> 100 µg/mL,> 100 µg/mL,12.5 µg/mL,0.31 µg/mL,
C=C(c1ccccc1OCc1ccc(Cl)cc1)n1ccnc1,3.1 µg/mL,6.2 µg/mL,0.1 µg/mL,,MIC (Trichophyton benhamiae [8]): 1.6 µg/mL; MIC (Trichophyton benhamiae [9]): 0.8 µg/mL; MIC (Trichophyton rubrum [2]): 0.8 µg/mL; MIC (Trichophyton rubrum [3]): 0.8 µg/mL; MIC (Candida albicans [4]): 6.3 µg/mL; MIC (Candida albicans [6]): 12.5 µg/mL
CCC(CC)=C(c1cc(Cl)ccc1OCCC(C)C)n1cncn1,> 100 µg/mL,> 100 µg/mL,0.8 µg/mL,1.25 µg/mL,
C=C(c1ccccc1OCCc1ccc(Cl)cc1)n1ccnc1,0.4 µg/mL,25 µg/mL,0.1 µg/mL,,minimal effective concentration (Candida albicans [16]): 1.25 µg/mL
C=C(c1ccccc1OCc1cccc(Cl)c1)n1ccnc1 [CROCONAZOLE],3.1 µg/mL,3.1 µg/mL,0.1 µg/mL,,MIC (Trichophyton benhamiae [8]): 0.8 µg/mL; MIC (Trichophyton benhamiae [9]): 0.8 µg/mL; MIC (Trichophyton rubrum [2]): 0.4 µg/mL; MIC (Trichophyton rubrum [3]): 0.4 µg/mL; MIC (Candida albicans [4]): 6.3 µg/mL; MIC (Candida albicans [6]): 12.5 µg/mL
CCC(CC)=C(c1cc(Cl)ccc1OCc1ccc(Cl)cc1)n1cncn1,> 100 µg/mL,> 100 µg/mL,> 100 µg/mL,20 µg/mL,
CC=C(c1ccccc1OCc1ccc(Cl)c(Cl)c1)n1ccnc1,0.4 µg/mL,6.2 µg/mL,0.1 µg/mL,,MIC (Trichophyton benhamiae [8]): 0.8 µg/mL; MIC (Trichophyton benhamiae [9]): 0.8 µg/mL; MIC (Trichophyton rubrum [2]): 0.8 µg/mL; MIC (Trichophyton rubrum [3]): 0.8 µg/mL; MIC (Candida albicans [4]): 6.3 µg/mL; MIC (Candida albicans [6]): 12.5 µg/mL
CCCOc1ccccc1C(=C(C)C)n1ccnc1,0.8 µg/mL,12.5 µg/mL,0.2 µg/mL,0.31 µg/mL,
CC(C)COc1ccccc1/C(=C/CN(C)c1ccccc1)n1ccnc1,6.3 µg/mL,12.5 µg/mL,0.1 µg/mL,5 µg/mL,
C=C(c1ccc(Cl)cc1)n1ccnc1,100 µg/mL,100 µg/mL,25 µg/mL,> 20 µg/mL,
CC(c1ccc(Cl)cc1)(n1ccnc1)n1ccnc1,> 100 µg/mL,> 100 µg/mL,,,MIC [13]: > 100 µg/mL

Compound,MIC (Aspergillus fumigatus [7]),MIC (Candida albicans [10]),MIC (Trichophyton benhamiae [11]),minimal effective concentration (Candida albicans [14]),other results
C=C(c1cc(Cl)ccc1OCC(C)C)n1ccnc1,0.8 µg/mL,50 µg/mL,0.1 µg/mL,1.25 µg/mL,
C/C=C(\c1ccccc1OCc1ccc(Cl)cc1)n1ccnc1,3.1 µg/mL,6.2 µg/mL,0.1 µg/mL,,MIC (Trichophyton benhamiae [8]): 0.8 µg/mL; MIC (Trichophyton benhamiae [9]): 0.8 µg/mL; MIC (Trichophyton rubrum [2]): 0.8 µg/mL; MIC (Trichophyton rubrum [3]): 0.8 µg/mL; MIC (Candida albicans [4]): 12.5 µg/mL; MIC (Candida albicans [6]): 12.5 µg/mL
CC(C)COc1ccccc1/C(=C\CN(C)C)n1ccnc1,> 100 µg/mL,> 100 µg/mL,6.3 µg/mL,0.16 µg/mL,
C=C(c1ccccc1OCc1ccsc1Cl)n1ccnc1,1.6 µg/mL,6.2 µg/mL,0.1 µg/mL,0.8 µg/mL,MIC (Trichophyton benhamiae [8]): 1.6 µg/mL; MIC (Trichophyton benhamiae [9]): 0.8 µg/mL; MIC (Trichophyton rubrum [2]): 0.4 µg/mL; MIC (Trichophyton rubrum [3]): 0.8 µg/mL; MIC (Candida albicans [4]): 12.5 µg/mL; MIC (Candida albicans [6]): 12.5 µg/mL
CC(C)COc1ccc(Cl)cc1/C(=C\CN(C)C)n1ccnc1,> 100 µg/mL,> 100 µg/mL,0.8 µg/mL,2.5 µg/mL,
C=C(c1ccccc1OCCC(C)C)n1ccnc1,0.4 µg/mL,25 µg/mL,0.1 µg/mL,0.63 µg/mL,
C=C(c1ccccc1OCCc1ccccc1)n1ccnc1,0.4 µg/mL,12.5 µg/mL,0.1 µg/mL,1.25 µg/mL,
CC(C)(n1ccnc1)n1ccnc1,,> 100 µg/mL,,,MIC (Aspergillus fumigatus [17]): > 100 µg/mL; MIC [13]: > 100 µg/mL
C=C(c1ccccc1N(Cc1ccc(Cl)cc1)C(=O)C(F)(F)F)n1ccnc1,50 µg/mL,1.6 µg/mL,1.6 µg/mL,20 µg/mL,
CC(c1ccccc1)(n1ccnc1)n1ccnc1,> 100 µg/mL,> 100 µg/mL,,,MIC [13]: > 100 µg/mL
CC(C)=C(c1ccccc1OCc1ccc(Cl)cc1)n1ccnc1,6.2 µg/mL,3.1 µg/mL,0.1 µg/mL,,MIC (Trichophyton benhamiae [8]): 1.6 µg/mL; MIC (Trichophyton benhamiae [9]): 0.8 µg/mL; MIC (Trichophyton rubrum [2]): 1.6 µg/mL; MIC (Trichophyton rubrum [3]): 0.8 µg/mL; MIC (Candida albicans [4]): 12.5 µg/mL; MIC (Candida albicans [6]): 12.5 µg/mL
C/C=C(/c1cc(Cl)ccc1OCCC)n1ccnc1,6.3 µg/mL,25 µg/mL,0.1 µg/mL,0.63 µg/mL,
C=C(c1ccccc1SCc1ccc(Cl)cc1)n1ccnc1,0.8 µg/mL,50 µg/mL,,,MIC [13]: 0.1 µg/mL
c1ccc(C(c2ccccc2)(n2ccnc2)n2ccnc2)cc1,> 100 µg/mL,> 100 µg/mL,,,MIC [13]: 0.8 µg/mL
C/C=C(/c1ccccc1OCc1ccc(Cl)cc1)n1ccnc1,3.1 µg/mL,6.2 µg/mL,0.1 µg/mL,,MIC (Trichophyton benhamiae [8]): 1.6 µg/mL; MIC (Trichophyton benhamiae [9]): 0.8 µg/mL; MIC (Trichophyton rubrum [2]): 0.8 µg/mL; MIC (Trichophyton rubrum [3]): 1.6 µg/mL; MIC (Candida albicans [4]): 12.5 µg/mL; MIC (Candida albicans [6]): 12.5 µg/mL
CCC(CC)=C(c1cc(Cl)ccc1OC)n1cncn1,100 µg/mL,100 µg/mL,0.8 µg/mL,1.25 µg/mL,
CC(C)COc1ccccc1/C(=C\CN1CCOCC1)n1ccnc1,> 100 µg/mL,> 100 µg/mL,6.3 µg/mL,2.5 µg/mL,
CC(C)COc1ccccc1/C(=C/CN(C)C)n1ccnc1,> 100 µg/mL,> 100 µg/mL,> 100 µg/mL,5 µg/mL,
COc1ccc(Cl)cc1/C(=C/c1ccccc1)n1ccnc1,25 µg/mL,12.5 µg/mL,6.2 µg/mL,> 20 µg/mL,
CCCOc1ccccc1/C(=C\CN(C)C)n1ccnc1,> 100 µg/mL,> 100 µg/mL,12.5 µg/mL,0.31 µg/mL,
CC(C)=C(c1ccccc1OCC(C)(C)C)n1ccnc1,6.3 µg/mL,25 µg/mL,0.1 µg/mL,0.31 µg/mL,
